System: MS2 coat protein
Assay: apparent Kd, MS2 coat protein; higher = weaker binding; RNA-MaP array; FMN 200 µM where present
Outline: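 Designs were transcribed by stalled E. coli RNA polymerase on Illumina sequencing-chip clusters. They were titrated with SNAP-549-labelled MS2 coat protein from 0.7 or 1.5 nM, doubling to 3 µM, in 100 mM Tris-HCl pH 7.5, 80 mM KCl, 4 mM MgCl2, BSA, DTT, yeast tRNA and Tween-20, without and then with constant ligand. The apparent Kd is the median of filtered per-cluster fits after normalisation of green signal to red-channel RNA signal and control-cluster median Fmax.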

[1] = designed as: OFF switch for flavin mononucleotide, no ligand
[2] = ligand present: flavin mononucleotide, designed as: OFF switch for flavin mononucleotide
[3] = designed as: ON switch for flavin mononucleotide, no ligand
[4] = ligand present: flavin mononucleotide, designed as: ON switch for flavin mononucleotide

Sequence: GACUAGGCAGGAUAUACAUGAGGAUCACCCAUGUGUCUGCGUUGGGCACGUGAACACCGUAGAAGGGCCUUGAC
- apparent Kd [1]: 0.0158 µM
- apparent Kd [2]: 0.035 µM

Sequence: ACAUGAGGAUCACCCAUGUGAUGAUCUCCCAUGUUAUAUUUCAGAAGGCUCGUGUGUUUGAUGAGAGAGGAUAUGGAAUAUACG
- apparent Kd [1]: 0.377 µM
- apparent Kd [2]: 0.258 µM

Sequence: UUAAUCUGAACAUGAGGAUCACCCAUGUAUCUUACCUUAGGACAGGAUAUAGAUGUUAAGAAUUACUAGAAGGGUCAGUAUAUU
- apparent Kd [3]: 0.0425 µM
- apparent Kd [4]: 0.0359 µM

Sequence: CUUUUGGCAGGAUAUGCUUUUUUUGACAUGAGGAUCACCCAUGUGAUGCAGUUUGGGUUUGCAGAAGGGCCUGAGU
- apparent Kd [1]: 0.0981 µM
- apparent Kd [2]: 0.131 µM

Sequence: AGAGAAUAGUCAGGAUAUGAGAAUAGAUAGAGCUCAGAAGGGACACAUGAGGAUCACCCAUGUGAAGUCUUGAGGCUGCGUGGA
- apparent Kd [1]: 0.0149 µM
- apparent Kd [2]: 0.0142 µM

Sequence: AUUGCUCGAGAGAAGGGAACAUGAGGAUCACCCAUGUUACCUCACCUGGUGACGGAACUCCAAGUUCAGGAUAUCUCGAACGAU
- apparent Kd [1]: 0.00563 µM
- apparent Kd [2]: 0.00813 µM

Sequence: UUGUUGUAUGUAGGAUAUGCAUAUUAUUAUUAUGCAGAAGGACAUGAGGAUCACCCAUGUAUGUUAUUAUUAUAUGUUAUGUGU
- apparent Kd [1]: 0.0399 µM
- apparent Kd [2]: 0.0631 µM

Sequence: GCAGCACUCUUUAACAUGAGGAUCACCCAUGUCAAAAGACAUGAGGAUAUGCAUCUGAAGAAGAUGCAGAAGGCAUUGUGCUGC
- apparent Kd [3]: 0.0323 µM
- apparent Kd [4]: 0.00694 µM

Sequence: AUGUUGAGCAGUGUAUUAAUAAAACAUGAGGAUCACCCAUGUAGAAGGCACGAGCUGAUCGCUCGUGAGGAUAUACAUCACUGC
- apparent Kd [1]: 0.00515 µM
- apparent Kd [2]: 0.0059 µM

Sequence: GUAUGAGCGAUAGGAUAUACUGAGAUUGAAUGGGUAGAAGGAUCUCUUGUGGGAAAGACAUGAGGAUCACCCAUGUCACGGACC
- apparent Kd [3]: 0.186 µM
- apparent Kd [4]: 0.1 µM

Sequence: UUUGGGUGGCUGGAGGAUAUUCUUGUGGUUACAUGAGGAUCACCCAUGUGUCGCGCGGUGCGCGAGGAGAAGGCUGGCGGCCGUU
- apparent Kd [3]: 0.411 µM
- apparent Kd [4]: 0.128 µM

Sequence: GGGUAAUAUCGAGGAUAUGUCUAGACACAUGAGGAUCACCCAUGUAUGUGUAUAGAAGGCGAUAUUAACAGCAUGUUACAUCCC
- apparent Kd [3]: 0.0481 µM
- apparent Kd [4]: 0.0208 µM

Sequence: UGAUCGAGAGAUCUUAGAUUCUGGUAGGAUAUACAUUAUGUUUAAAAUACAUGAGGAUCACCCAUGUAGAAGGACUAGAGUCUA
- apparent Kd [1]: 0.00676 µM
- apparent Kd [2]: 0.0139 µM

Sequence: GCUCUUGUCAAGAAGGGCUCGCGGUACGCUGCAGCAGGAUAUUGACAUGAGGAUCACCCAUGUCGACCGGAACAUCAUUGAGGG
- apparent Kd [1]: 0.0262 µM
- apparent Kd [2]: 0.178 µM

Sequence: GUUGGCUGAGGAUAUGCUUGCGUGCGUUUGUGUCGCGGGUGACAUGAGGAUCACCCAUGUAGAAGGUGGUCGGC
- apparent Kd [1]: 1.53 µM
- apparent Kd [2]: 0.98 µM

Sequence: GCAUGCAAGUAGAAGGACGGAUAUUUUGAUACCGUAGGAUAUGCAGAAUCAUAUCCACAUGAUAACAUGAGGAUCACCCAUGUA
- apparent Kd [1]: 0.015 µM
- apparent Kd [2]: 0.0137 µM

Sequence: GGGAAACAUGAGGAUCACCCAUGUGAGGAUAUCGAAAAAAAAAAAAAAAAAAAAAAAACGAGAAGGCACACCGG
- apparent Kd [1]: 0.071 µM
- apparent Kd [2]: 0.11 µM

Sequence: ACAAGAUCAGGAUAUACAUGAGGAUCACCCAUGUUAAUCCAAAAGGGACUUUCUUUAUGUAGAAGGGAUCUUGU
- apparent Kd [1]: 0.0312 µM
- apparent Kd [2]: 0.0855 µM

Sequence: GGGUAUAUUACAUGAGGAUCACCCAUGUCAGAAAGGGUAAUCAGAAGGUACUAUUAGAGAAAGAGUAAGGAUAUGAUUAUACCC
- apparent Kd [3]: 0.176 µM
- apparent Kd [4]: 0.0227 µM

Sequence: ACCGUAUGAACAUGAGGAUCACCCAUGUAACCGAUAACGAAUGAGGAUAUCGAUAGCAAAGCUAUCGAGAAGGCAUGGGACGGU
- apparent Kd [3]: 0.224 µM
- apparent Kd [4]: 0.0439 µM

Sequence: AAUAUGGGAGGAUAUGCAUAGAUAAAGAAACAUGUUCAACCACAUGAGGAUCACCCAUGUAGAAGGCCCAUAUA
- apparent Kd [1]: 0.0347 µM
- apparent Kd [2]: 0.129 µM

Sequence: GUCGGAAACGACAAAAGUACCCGAGCAGAAGGGUGAAAACAUGAGGAUCACCCAUGUAAAUAAUCACAGGAUAUGCUCGGGUAC
- apparent Kd [3]: 0.00609 µM
- apparent Kd [4]: 0.00443 µM

Sequence: UGGUACAUGGGAGGAUAUGGGUUGAUAACAUGAGGAUCACCCAUGUUAAAUAUGGCGAGAGCCAACUAGAAGGCCCAUGUACCU
- apparent Kd [3]: 0.594 µM
- apparent Kd [4]: 0.0388 µM

From the EternaBench riboswitch data
